A short description of data set [1]: Stability in rat plasma assessed as compound remaining at 50 uM at 37 degC after 60 mins by LC-MS/MS method. Format: ADME, cell-free. The settings on record: read-out: Stability. An outline of the steps: (§1)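 Prodrugs were incubated in rat or human plasma for 60 min. Disappearance of prodrug and concomitant appearance of ertapenem were followed by LC-MS/MS, and in selected cases monoesters from partial hydrolysis were also monitored. Ertapenem itself was incubated the same way as a control.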

Data set [2] can be described thus: Stability in human plasma assessed as compound remaining at 50 uM at 37 degC after 60 mins by LC-MS/MS method. The class given is ADME, cell-free. The settings on record: read-out: Stability. An outline of the steps:
as §1

The nature of data set [3]: Stability in pH 2.0 simulated gastric fluid assessed as compound degradation to beta-lactam ring open products at 1 uM after 60 mins by LC-MS/MS method. The class given is ADME. The following applies: read-out: Drug degradation. The essentials: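 Incubation was in simulated gastric fluid (SGF, pH 2.0) for 60 min, with loss to the β-lactam ring-opened product measured by LC-MS/MS.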

Data set [4] can be described thus: Stability in pH 6.5 simulated gastrointestinal fluid assessed as compound remaining at 50 uM after 3 hrs by LC-MS/MS method. The class given is ADME. The following applies: read-out: Stability. An outline of the steps:
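Compounds at 50 μM were incubated in fasted-state simulated intestinal fluid (FaSSIF, pH 6.5) for over 3 h. Percent remaining was determined by LC-MS/MS.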

Data set [5] in a line: Stability in pH 7.4 phosphate buffer assessed as compound remaining at 50 uM after 3 hrs by LC-MS/MS method. Format: physicochemical. The settings on record: read-out: Stability.

These results are taken from ChEMBL document CHEMBL3351346, “Design, synthesis, structure-function relationship, bioconversion, and pharmacokinetic evaluation of ertapenem prodrugs” (J Med Chem, 2014).

Some results are limits rather than exact numbers.

In the case of `Cc1oc(=O)oc1COC(=O)N1C[C@@H]2C[C@H]1C(=O)Nc1cccc(c1)C(=O)OC/C=C/COC(=O)C1=C(S2)[C@H](C)[C@@H]2[C@@H]([C@@H](C)O)C(=O)N12`, the remaining at 1 h, 50 µM in data set [1] was 0%; in data set [2], 17%. In data set [3], the degraded at 1 h, 1 µM is above 25%. The remaining at 3 h, 50 µM in data set [4] and in data set [5] was above 95% throughout.
For the compound `CCOC(=O)OCOC(=O)C1=C(S[C@@H]2CN[C@H](C(=O)Nc3cccc(C(=O)O)c3)C2)[C@H](C)[C@@H]2[C@@H]([C@@H](C)O)C(=O)N12`, the figures for the remaining at 1 h, 50 µM in data set [1] and in data set [2] were 0% and 10%, respectively. For the same compound, the degraded at 1 h, 1 µM in data set [3] is above 25%. Besides, the remaining at 3 h, 50 µM in data set [4] and in data set [5] was above 95% each time.
As to `CCOC(=O)C1=C(S[C@H]2C[C@@H](C(=O)Nc3cccc(C(=O)OCC)c3)N(Cc3oc(=O)oc3C)C2)[C@H](C)[C@@H]2[C@@H]([C@@H](C)O)C(=O)N12`, the remaining at 1 h, 50 µM was 0% in data set [1] and 19% in data set [2]. Moreover, in data set [3], the degraded at 1 h, 1 µM is above 25%. Further, the remaining at 3 h, 50 µM in data set [4] and in data set [5] was above 95% in each case.
As to `C[C@@H](O)[C@H]1C(=O)N2C(C(=O)OCOC(=O)OC(C)(C)C)=C(S[C@@H]3CN[C@H](C(=O)Nc4cccc(C(=O)OCOC(=O)OC(C)(C)C)c4)C3)[C@H](C)[C@H]12`, the values for the remaining at 1 h, 50 µM in data set [1] and in data set [2] were 8% and 67%, respectively. Besides, the degraded at 1 h, 1 µM in data set [3] is above 25%. The remaining at 3 h, 50 µM in data set [4] and in data set [5] was above 95% throughout.
For the compound `C[C@@H](O)[C@H]1C(=O)N2C(C(=O)O)=C(S[C@@H]3CN[C@H](C(=O)Nc4cccc(C(=O)OCC(F)(F)F)c4)C3)[C@H](C)[C@H]12`, in data set [3], the degraded at 1 h, 1 µM is above 25%. The remaining at 3 h, 50 µM in data set [4] and in data set [5] was above 95% throughout.
With `C[C@@H](O)[C@H]1C(=O)N2C3=C(S[C@@H]4CN[C@@H](C4)C(=O)Nc4cccc(c4)C(=O)OCOCOC3=O)[C@H](C)[C@H]12`, the figures for the remaining at 1 h, 50 µM in data set [1] and in data set [2] were 0% and 60%, respectively. Besides, the degraded at 1 h, 1 µM in data set [3] is above 25%. Moreover, the remaining at 3 h, 50 µM in data set [4] and in data set [5] was above 95% in each case.
Regarding `C[C@@H](O)[C@H]1C(=O)N2C3=C(S[C@@H]4CN[C@@H](C4)C(=O)Nc4cccc(c4)C(=O)OCCCCOC3=O)[C@H](C)[C@H]12`, the remaining at 1 h, 50 µM was 0% in data set [1] and 4% in data set [2]. Further, the degraded at 1 h, 1 µM in data set [3] is above 25%. Further, the remaining at 3 h, 50 µM in data set [4] and in data set [5] was above 95% throughout.
As to `COC(=O)OCOC(=O)C1=C(S[C@@H]2CN[C@H](C(=O)Nc3cccc(C(=O)O)c3)C2)[C@H](C)[C@@H]2[C@@H]([C@@H](C)O)C(=O)N12`, the remaining at 1 h, 50 µM in data set [1] amounted to 0%; in data set [2] it was 33%. The degraded at 1 h, 1 µM in data set [3] is above 25%. For the same compound, the remaining at 3 h, 50 µM in data set [4] and in data set [5] was above 95% each time.
Consider `CCCCCCCCCCCCCCCCOC(=O)C1=C(S[C@@H]2CN[C@H](C(=O)Nc3cccc(C(=O)OCCCCCCCCCCCCCCCC)c3)C2)[C@H](C)[C@@H]2[C@@H]([C@@H](C)O)C(=O)N12`, for which the remaining at 1 h, 50 µM in data set [1] and in data set [2] was 89% each time. In addition, the degraded at 1 h, 1 µM in data set [3] is above 25%. Also, the remaining at 3 h, 50 µM in data set [4] and in data set [5] was above 95% in each case.
For the compound `C[C@@H](O)[C@H]1C(=O)N2C(C(=O)OCOC(=O)C(C)(C)C)=C(S[C@@H]3CN[C@H](C(=O)Nc4cccc(C(=O)O)c4)C3)[C@H](C)[C@H]12`, the remaining at 1 h, 50 µM in data set [1] turned out to be 0%; in data set [2], 45%. In addition, in data set [3], the degraded at 1 h, 1 µM was above 25%. Further, the remaining at 3 h, 50 µM in data set [4] and in data set [5] was above 95% throughout.
Turning to `Cc1oc(=O)oc1COC(=O)c1cccc(NC(=O)[C@@H]2C[C@H](SC3=C(C(=O)O)N4C(=O)[C@H]([C@@H](C)O)[C@H]4[C@H]3C)CN2)c1`, the remaining at 1 h, 50 µM in data set [1] was 0%; in data set [2] it was 12%. For the same compound, the degraded at 1 h, 1 µM in data set [3] is above 25%. The remaining at 3 h, 50 µM in data set [4] and in data set [5] was above 95% in each case.
`CCOC(=O)OCOC(=O)C1=C(S[C@@H]2CN[C@H](C(=O)Nc3cccc(C(=O)OCOC(=O)OCC)c3)C2)[C@H](C)[C@@H]2[C@@H]([C@@H](C)O)C(=O)N12`: the values for the remaining at 1 h, 50 µM in data set [1] and in data set [2] were 0% and 1%, respectively. In data set [3], the degraded at 1 h, 1 µM is above 25%. For the same compound, the remaining at 3 h, 50 µM in data set [4] and in data set [5] was above 95% throughout.
With `Cc1oc(=O)oc1COC(=O)N1C[C@@H]2C[C@H]1C(=O)Nc1cccc(c1)C(=O)OC/C=C\COC(=O)C1=C(S2)[C@H](C)[C@@H]2[C@@H]([C@@H](C)O)C(=O)N12`, the remaining at 1 h, 50 µM in data set [1] stood at 0%; in data set [2], 20%. Further, the degraded at 1 h, 1 µM in data set [3] is above 25%. Moreover, the remaining at 3 h, 50 µM in data set [4] and in data set [5] was above 95% in each case.
Take `Cc1oc(=O)oc1COC(=O)N1C[C@@H]2C[C@H]1C(=O)Nc1cccc(c1)C(=O)OCc1oc(=O)oc1COC(=O)C1=C(S2)[C@H](C)[C@@H]2[C@@H]([C@@H](C)O)C(=O)N12`: the remaining at 1 h, 50 µM in data set [1] and in data set [2] was 0% in each case. In data set [3], the degraded at 1 h, 1 µM was above 25%. Moreover, the remaining at 3 h, 50 µM in data set [4] and in data set [5] was above 95% each time.
As to `CC(=O)OCOC(=O)C1=C(S[C@@H]2CN[C@H](C(=O)Nc3cccc(C(=O)OCOC(C)=O)c3)C2)[C@H](C)[C@@H]2[C@@H]([C@@H](C)O)C(=O)N12`, the remaining at 1 h, 50 µM in data set [1] and in data set [2] was 0% in each case. Besides, the degraded at 1 h, 1 µM in data set [3] is above 25%. Also, the remaining at 3 h, 50 µM in data set [4] and in data set [5] was above 95% in each case.
On to `CCC(CC)C(=O)OCOC(=O)C1=C(S[C@@H]2CN[C@H](C(=O)Nc3cccc(C(=O)O)c3)C2)[C@H](C)[C@@H]2[C@@H]([C@@H](C)O)C(=O)N12`, for which the figures for the remaining at 1 h, 50 µM in data set [1] and in data set [2] were 0% and 82%, respectively. Further, in data set [3], the degraded at 1 h, 1 µM is above 25%. Also, the remaining at 3 h, 50 µM in data set [4] and in data set [5] was above 95% throughout.
As for `C[C@@H](O)[C@H]1C(=O)N2C(C(=O)OCC(F)(F)F)=C(S[C@@H]3CN[C@H](C(=O)Nc4cccc(C(=O)O)c4)C3)[C@H](C)[C@H]12`, the remaining at 1 h, 50 µM in data set [1] was 7%; in data set [2] it was 80%. For the same compound, the degraded at 1 h, 1 µM in data set [3] was above 25%. The remaining at 3 h, 50 µM in data set [4] and in data set [5] was above 95% throughout.
Take `CC(C)OC(=O)OCOC(=O)C1=C(S[C@@H]2CN[C@H](C(=O)Nc3cccc(C(=O)O)c3)C2)[C@H](C)[C@@H]2[C@@H]([C@@H](C)O)C(=O)N12`: the figures for the remaining at 1 h, 50 µM in data set [1] and in data set [2] were 0% and 62%, respectively. In data set [3], the degraded at 1 h, 1 µM is above 25%. In addition, the remaining at 3 h, 50 µM in data set [4] and in data set [5] was above 95% throughout.
Take `C[C@@H](O)[C@H]1C(=O)N2C(C(=O)OCOC(=O)C3CCCCC3)=C(S[C@@H]3CN[C@H](C(=O)Nc4cccc(C(=O)O)c4)C3)[C@H](C)[C@H]12`: the remaining at 1 h, 50 µM in data set [1] is 0%; in data set [2], 20%. Besides, the degraded at 1 h, 1 µM in data set [3] is above 25%. The remaining at 3 h, 50 µM in data set [4] and in data set [5] was above 95% each time.
For `COC(=O)OCOC(=O)C1=C(S[C@@H]2CN[C@H](C(=O)Nc3cccc(C(=O)OCOC(=O)OC)c3)C2)[C@H](C)[C@@H]2[C@@H]([C@@H](C)O)C(=O)N12`, the remaining at 1 h, 50 µM in data set [1] and in data set [2] was 0% each time. Moreover, the degraded at 1 h, 1 µM in data set [3] is above 25%. Further, the remaining at 3 h, 50 µM in data set [4] and in data set [5] was above 95% in each case.
`CC(C)OC(=O)C1=C(S[C@@H]2CN[C@H](C(=O)Nc3cccc(C(=O)O)c3)C2)[C@H](C)[C@@H]2[C@@H]([C@@H](C)O)C(=O)N12`: in data set [3], the degraded at 1 h, 1 µM is above 25%. For the same compound, the remaining at 3 h, 50 µM in data set [4] and in data set [5] was above 95% throughout.
As for `CC(C)OC(=O)c1cccc(NC(=O)[C@@H]2C[C@H](SC3=C(C(=O)O)N4C(=O)[C@H]([C@@H](C)O)[C@H]4[C@H]3C)CN2)c1`, the degraded at 1 h, 1 µM in data set [3] was above 25%. Further, the remaining at 3 h, 50 µM in data set [4] and in data set [5] was above 95% each time.
For the compound `CCOC(=O)C1=C(S[C@@H]2CN[C@H](C(=O)Nc3cccc(C(=O)O)c3)C2)[C@H](C)[C@@H]2[C@@H]([C@@H](C)O)C(=O)N12`, in data set [3], the degraded at 1 h, 1 µM is above 25%. The remaining at 3 h, 50 µM in data set [4] and in data set [5] was above 95% in each case.
For `CCOC(=O)c1cccc(NC(=O)[C@@H]2C[C@H](SC3=C(C(=O)O)N4C(=O)[C@H]([C@@H](C)O)[C@H]4[C@H]3C)CN2)c1`, in data set [3], the degraded at 1 h, 1 µM is above 25%. Further, the remaining at 3 h, 50 µM in data set [4] and in data set [5] was above 95% each time.
